{"source": "ChEMBL document CHEMBL1212715", "about": "“Ligand-directed tosyl chemistry for protein labeling in vivo” (Nat Chem Biol, 2009)", "key": {"[1]": {"molecular_target": "Carbonic anhydrase 2 (Mus musculus) (UniProt P00920)", "assay": "Binding affinity to endogenously expressed carbonic anhydrase2 in Slc:ICR mouse using syreptavidin-horseradish peroxidase conjugate by Western blot analysis", "in_short": "(§1)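 Male SPF Slc:ICR mice, 8 weeks old, received the biotin probe intravenously (100 µM in 0.5 mL PBS), and tail-vein blood was drawn at 4, 8 and 20 h. For ex vivo runs, EDTA-treated whole blood was diluted two-fold in PBS and held with 5 µM probe, ±500 µM EZA, at 35 °C for 20 h. Lysis used NP-40 buffer with 0.5 mM EZA, followed by 15% SDS-PAGE and PVDF blotting. Biotin was detected with SAv-HRP chemiluminescence; the membrane was reprobed with anti-mouse CAII plus anti-goat IgG-HRP.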"}, "[2]": {"molecular_target": "Carbonic anhydrase 2 (Mus musculus) (UniProt P00920)", "assay": "Binding affinity to endogenously expressed carbonic anhydrase2 in Slc:ICR mouse using anti-mouse CA2 antibody by Western blot analysis", "in_short": "as §1"}, "[3]": {"assay": "Toxicity in human RBC assessed as hemolysis", "assay_type": "cell-based", "conditions": "erythrocyte"}, "[4]": {"molecular_target": "Carbonic anhydrase 2 (Homo sapiens) (UniProt P00918)", "assay": "Binding affinity to human 7-diethylaminocoumarin labelled carbonic anhydrase2 after 48 hrs by SDS-PAGE/fluorescence gel imaging", "in_short": "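Purified human CAII (40 µM) was incubated with the Dc-tosyl reagent (80 µM) in 50 mM HEPES, pH 7.2, at 37 °C. Control reactions held EZA (400 µM) or GSH (10 mM). Samples were resolved by SDS-PAGE, read by in-gel fluorescence imaging, then stained with CBB.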"}, "[5]": {"molecular_target": "Carbonic anhydrase 2 (Homo sapiens) (UniProt P00918)", "assay": "Activity at human carbonic anhydrase2 assessed as hydrolysis of p- nitrophenyl acetate"}, "[6]": {"molecular_target": "Peptidyl-prolyl cis-trans isomerase FKBP1A (Homo sapiens) (UniProt P62942)", "sequence (P62942 whole entry)": "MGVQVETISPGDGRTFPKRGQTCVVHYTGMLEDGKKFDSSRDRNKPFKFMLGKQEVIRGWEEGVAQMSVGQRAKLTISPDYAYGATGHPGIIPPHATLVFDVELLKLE", "assay": "Binding affinity to human FKBP12 in Jurkat cells at 11 uM after 24 hrs using anti-human FKBP12 antibody", "assay_type": "cell-based", "conditions": "4 uM, in the assay text read “at 4 uM after 18 hrs” for “at 11 uM after 24 hrs”"}, "Jurkat": {"test_system": "Jurkat", "assay": "Cytotoxicity against in human Jurkat cells after 18 hrs by MTT assay", "assay_type": "cell-based", "in_short": "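Jurkat cells, maintained in RPMI 1640 with 10% FBS at 37 °C under 5% CO2, were treated at 4 × 10^6 cells per 1 mL serum-free RPMI 1640 with probe (4 µM) at 37 °C for 18 h. Viability was read by MTT assay.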"}}, "note": "Active and inactive are the calls of the source. The rule behind the calls is not given here.", "data": [{"smiles": "NS(=O)(=O)c1ccc(C(=O)NCCCCCNC(=O)c2cccc(S(=O)(=O)OCCOCCOCCNC(=O)CCCC[C@@H]3SC[C@@H]4NC(=O)N[C@@H]43)c2)cc1", "values": [{"measurement": "Activity", "setting": "[1]", "result": "Active"}, {"measurement": "Activity", "setting": "[2]", "result": "Active"}]}, {"smiles": "O=C(CCCC[C@@H]1SC[C@@H]2NC(=O)N[C@@H]21)NCCOCCOCCOS(=O)(=O)c1cccc(C(=O)NCCCCCNC(=O)c2ccccc2)c1", "values": [{"measurement": "Activity", "setting": "[1]", "result": "inactive"}, {"measurement": "Activity", "setting": "[2]", "result": "inactive"}]}, {"smiles": "CCN(CC)c1ccc2cc(C(=O)NCCOCCOS(=O)(=O)c3cccc(C(=O)NCCCCCNC(=O)c4ccc(S(N)(=O)=O)cc4)c3)c(=O)oc2c1", "values": [{"measurement": "Activity", "setting": "[3]", "result": "Non-toxic"}, {"measurement": "Activity", "setting": "[4]", "result": 75, "unit": "%"}, {"measurement": "1/Km", "setting": "[5]", "result": 2.38, "unit": "×10² /M"}]}, {"smiles": "CCC(C)(C)C(=O)C(=O)N1CCCC[C@H]1C(=O)O[C@H](CCc1ccc(OC)c(OC)c1)c1cccc(OCC(=O)NCCNC(=O)c2cccc(S(=O)(=O)OCCOCCOCCNC(=O)CCCC[C@@H]3SC[C@@H]4NC(=O)N[C@@H]43)c2)c1", "values": [{"measurement": "Activity", "setting": "[6]", "result": "Active"}, {"measurement": "Activity", "setting": "Jurkat", "result": "Non-toxic"}]}]}
